Measurements from ChEMBL document CHEMBL1125745, “Unsaturated and carbocyclic nucleoside analogues: synthesis, antitumor, and antiviral activity” (J Med Chem, 1991).

Columns and labels:
[1] = test system: L1210; experiment: Inhibitory activity against murine leukemia L1210 cells; format: functional, cell-based; conditions: Mus musculus
[2] = Cytotoxicity was evaluated against low malignancy line at 500 ug/disk.; format: functional
Procedure, shortened: (§1)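 Disk zone assay: analogue dilutions on 6.5 mm paper disks were placed on dishes with a 0.8% agar bottom layer and a 0.44% soft-agar top layer of tumor cells (≤1 × 10^5/plate) in Fishers-CMRL-1066 with 12% horse serum. Plates were incubated 6-10 days and the inhibition zone was measured by microscope; 200 zone units = 6 mm.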

[3] = species on record: Homo sapiens; experiment: Cytotoxicity was evaluated against PO1 human solid tumor at 500 ug/disk.; format: functional; procedure, shortened: as §1
[4] = Cytotoxicity was evaluated against CO9 solid tumor of mouse at 500 ug/disk.; format: functional; procedure, shortened: as §1
[5] = test system: L1210; experiment: Cytotoxicity was evaluated against L1210 leukemia cell line at 500 ug/disk.; format: functional, Mus musculus; procedure, shortened: as §1
[6] = species on record: Homo sapiens; experiment: Cytotoxicity was evaluated against C116 human solid tumor at 500 ug/disk.; format: functional; procedure, shortened: as §1
[7] = Cytotoxicity was evaluated against low malignancy line at 1000 ug/disk.; format: functional; procedure, shortened: as §1
[8] = test system: L1210; experiment: Cytotoxicity was evaluated against L1210 leukemia cell line at 1000 ug/disk.; format: functional, Mus musculus; procedure, shortened: as §1
[9] = test system: MC-38; experiment: Cytotoxicity was evaluated against C38 solid tumor of mouse at 500 ug/disk.; format: functional; set-up: unit not given beside the values; procedure, shortened: as §1
[10] = test system: PO3; experiment: Cytotoxicity was evaluated against PO3 cell line at 1000 ug/disk.
[11] = species on record: Homo sapiens; experiment: Cytotoxicity was evaluated against H125 human solid tumor at 500 ug/disk.; format: functional; procedure, shortened: as §1
[12] = species on record: Mus musculus; experiment: Concentration that reduces Rauscher murine leukemia virus titer by 50%; format: functional, organism-based
Procedure, shortened: (§2)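 SC-1 cells (1 × 10^4/well) were pretreated with polybrene, infected 2 h at 37 °C with F-MuLV or R-MuLV in EMEM-5 with 8 µg/mL polybrene, washed, and refed with analogue for 72 h. They were then UV-irradiated and overlaid with XC cells (2 × 10^5) for 48 h, fixed and stained with crystal violet. Multinucleated cells were counted and EC50 was taken by linear regression versus untreated cultures.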

[13] = Selectivity index which is the ratio of IC50 to EC50 of R-MuLV.; format: functional
[14] = species on record: Mus musculus; experiment: Cytotoxicity was evaluated; format: functional
Procedure, shortened: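 SC-1 cells (1 × 10^4 cells/mL) were seeded, incubated overnight at 37 °C, refed with EMEM-10 and given diluted analogue in triplicate for 72 h at 37 °C. Cells were trypsinized and counted in a Coulter counter. The mean of three wells gave percent of control count, and IC50 was calculated by linear regression.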

[15] = species on record: Mus musculus; experiment: Concentration that reduces Friend murine leukemia virus titer by 50%; format: functional, organism-based; procedure, shortened: as §2
[16] = Selectivity index is the ratio of IC50 to EC50 of F-MuLV.; format: functional
[17] = test system: PO3; experiment: Cytotoxicity was evaluated against PO3 cell line at 1000 ug/disk.; format: functional, Mus musculus; procedure, shortened: as §1
[18] = Inhibition of incorporation of labeled precursor into macromolecules of noninfected SC-1 cells with the compound at a concentration 100 uM determined against thymidine; format: functional
Procedure, shortened: (§3)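 Noninfected SC-1 cells were incubated with analogue as in the cytotoxicity setup, and [3H]thymidine, [3H]uridine or [3H]leucine was added. After 4 h, wells were washed with ice-cold PBS and cells were lysed in 1% SDS, 0.01 M EDTA, 0.01 M Tris pH 7.7. Lysates were dried on glass-fiber filters, and label is expressed as percent of incorporation in untreated cells.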

[19] = Inhibition of incorporation of labeled precursor into macromolecules of noninfected SC-1 cells with the compound at a concentration 300 uM determined against leucine.; format: functional
Procedure, shortened: (§4)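 SC-1 cells seeded in 24-well trays at 1 × 10^4 cells/mL, incubated overnight at 37 °C, then exposed to analogue for 72 h at 37 °C. Labeled thymidine (2.5 µCi), [3H-5,6]uridine or [3H-4,5]leucine was added. After 4 h, cells were washed with cold PBS, lysed in 1% SDS/0.01 M EDTA/0.01 M Tris pH 7.7, and lysates were dried on GF/B filters. Result given as % of untreated incorporation.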

[20] = Inhibition of incorporation of labeled precursor into macromolecules of noninfected SC-1 cells with the compound at a concentration 300 uM determined against uridine.; format: functional; procedure, shortened: as §4
[21] = Inhibition of incorporation of labeled precursor into macromolecules of noninfected SC-1 cells with the compound at a concentration 100 uM determined against leucine.; format: functional; procedure, shortened: as §3
[22] = Inhibition of incorporation of labeled precursor into macromolecules of noninfected SC-1 cells with the compound at a concentration 100 uM determined against uridine.; format: functional; procedure, shortened: as §3
[23] = Inhibition of incorporation of labeled precursor into macromolecules of noninfected SC-1 cells with the compound at a concentration 300 uM determined against thymidine; format: functional; procedure, shortened: as §4

In the case of Cc1cn(CC#CCO)c(=O)[nH]c1=O, the IC50 [1] is reported as over 500 µM.

Cc1cn(C/C=C\CCl)c(=O)[nH]c1=O gave an IC50 [1] of 46 µM, a Cytotoxicity [2] of 400 and a Cytotoxicity [3] of 550. It also gave a Cytotoxicity [4] of 320 and a Cytotoxicity [5] of 610.

Work on Cc1cn(C=C=CCO)c(=O)nc1N yielded an IC50 [1] of 620 µM, a Cytotoxicity [6] of 500 and a Cytotoxicity [7] of 550. For the same compound, the Cytotoxicity [8] was 500 and the Cytotoxicity [9] was 520.

With Cc1cn(C/C=C\CO)c(=O)[nH]c1=O the IC50 [1] was over 1000 µM.

Work on Nc1ccn(C/C=C/CCl)c(=O)n1 yielded an IC50 [1] of 50 µM, a Cytotoxicity [2] of 370 and a Cytotoxicity [5] of 520. It also gave a Cytotoxicity [10] of 550.

With O=c1[nH]c(=O)n2c3c1ncn3CC=CC2 the IC50 [1] was over 1000 µM.

Nc1nc(O)c2ncn(C/C=C\CO)c2n1 gave an IC50 [1] of 680 µM.

With Nc1ncnc2c1ncn2C=C=CCCl the IC50 [1] was 45 µM, the Cytotoxicity [2] was 280 and the Cytotoxicity [6] was 300. The Cytotoxicity [5] was 280, the Cytotoxicity [10] was 300 and the Cytotoxicity [11] was 300. For the same compound, the Cytotoxicity [9] was 400.

Work on Nc1ccn(C/C=C/CO)c(=O)n1 yielded an IC50 [1] of over 550 µM.

With Nc1ccn([C@@H]2O[C@H](CO)[C@@H](O)[C@@H]2O)c(=O)n1 [CYTARABINE] the IC50 [1] was 0.08 µM.

For NC(=O)c1ncn([C@@H]2O[C@H](CO)[C@@H](O)[C@H]2O)n1 [RIBAVIRIN], the EC50 [12] was 32.1 µM, the SI [13] was 1.6 and the IC50 [14] was 52 µM. For the same compound, the EC50 [15] was 8.3 µM and the SI [16] was 6.3.

NC1=NC(N)c2c(ncn2CC#CCO)N1 (stereo not given) gave an IC50 [1] of 200 µM.

Compound Cc1cn([C@H]2C[C@H](N=[N+]=[N-])[C@@H](CO)O2)c(=O)[nH]c1=O [ZIDOVUDINE] has an EC50 [12] of 0.046 µM, an SI [13] of 12900 and an IC50 [14] of 594 µM. For the same compound, the EC50 [15] was 0.035 µM and the SI [16] was 17000.

For Nc1nc(O)c2ncn(CC#CCO)c2n1, the IC50 [1] was 210 µM, the Cytotoxicity [17] was 210 and the Cytotoxicity [8] was 220.

In the case of Nc1nc(O)c2ncn(C/C=C/CO)c2n1, the IC50 [1] is reported as 200 µM.

Compound Nc1ccn(C=C=CCO)c(=O)n1 has a Precursor inhibition [18] of 89%, an IC50 [1] of 560 µM and an EC50 [12] of 11.5 µM. It also gave a Precursor inhibition [19] of 75%, an SI [13] of 42.5 and a Precursor inhibition [20] of 51%. The IC50 [14] was 489 µM, the Precursor inhibition [21] was 91% and the EC50 [15] was 8.1 µM. For the same compound, the Precursor inhibition [22] was 75%, the SI [16] was 60.4 and the Precursor inhibition [23] was 67%.

For Cc1cn(CC#CCCl)c(=O)[nH]c1=O, the IC50 [1] was 140 µM, the Cytotoxicity [2] was 610 and the Cytotoxicity [5] was 520. The Cytotoxicity [9] was 630.

Compound Nc1ccn([C@H]2CC[C@@H](CO)O2)c(=O)n1 [ZALCITABINE] has an EC50 [12] of 13.8 µM, an SI [13] of over 7.3 and an IC50 [14] of over 100 µM. For the same compound, the EC50 [15] was 23 µM and the SI [16] was over 4.4.

With N=c1ncn2c3c1ncn3CC=CC2 the IC50 [1] was over 1000 µM.

Nc1ncnc2c1ncn2/C=C/CCO showed an IC50 [1] of 100 µM, an EC50 [12] of 181 µM and an SI [13] of 1.7. The IC50 [14] was 304 µM, the EC50 [15] was 127 µM and the SI [16] was 2.4.

For NC1=NC(N)c2c(ncn2C=C=CCO)N1 (stereo not given), the IC50 [1] was 60 µM, the EC50 [12] was 118 µM and the Cytotoxicity [2] was 40. It also gave an SI [13] of 2.2, an IC50 [14] of 255 µM and an EC50 [15] of 118 µM. For the same compound, the Cytotoxicity [6] was 200, the SI [16] was 2.2 and the Cytotoxicity [8] was 150. It also gave a Cytotoxicity [9] of 180.
